From PubChem
SENP1 inh: SENP1 (human) catalytic domain inhibition. inhibition, % at 10 µM. Q9P0U3. hit rate 0.21% among 360,000. recombinant SENP1 catalytic domain, CyPet-SUMO1-YPet FRET cleavage;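 active = inhibition at least 30% at 10 µM, raw YFP signal under a set limit, fluorescence ratio 0.5 to 1.5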
Target sequence (Q9P0U3 419-644 limits assumed): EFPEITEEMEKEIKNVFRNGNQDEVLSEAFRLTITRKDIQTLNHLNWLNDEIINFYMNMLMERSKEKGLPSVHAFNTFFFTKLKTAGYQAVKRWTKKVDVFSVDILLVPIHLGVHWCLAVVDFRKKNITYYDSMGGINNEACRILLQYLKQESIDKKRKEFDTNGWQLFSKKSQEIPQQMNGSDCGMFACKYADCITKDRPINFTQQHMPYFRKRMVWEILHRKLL
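material = recombinant human SENP1 catalytic domain, His6-tagged | quantity = 20 pM enzyme | reagent = 25 nM SUMO1 FRET substrate | compound dosing = 10 µM single point, 0.5% DMSO | timing = 50 min enzyme reaction, room temperature, light-protected | detection = FRET, CFP and YFP emission | control set = no-enzyme low, enzyme-DMSO high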
SENP6 inh: blocks the human protease SENP6. hit rate 1.8% among 330,000. inhibition, % at 10 µM. Recombinant SENP6 catalytic domain, aminoluciferin luminescence;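 active = inhibition above about 50% at the single tested dose, limit read from the data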
SENP8 block-1: SENP8 protease inhibition; purified SENP8, Z-RLRGG-aminoluciferin cleavage, luminescence; inhibition, % at 10 µM; hit rate 1.2% among 330,000; AID 2540; in the data active = inhibition above about 50%
Target sequence (Q96LD8 whole entry, looked up): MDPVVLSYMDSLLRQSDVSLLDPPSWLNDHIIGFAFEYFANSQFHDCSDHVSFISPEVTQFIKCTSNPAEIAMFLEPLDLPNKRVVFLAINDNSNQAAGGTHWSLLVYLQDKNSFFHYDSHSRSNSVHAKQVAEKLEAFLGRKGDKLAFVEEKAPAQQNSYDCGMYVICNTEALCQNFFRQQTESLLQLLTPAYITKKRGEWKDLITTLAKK
SENP8 block-2: inhibitors of human SENP8 protease | inhibition, % at 20 µM | recombinant SENP8, Nedd8 substrate fluorescence | hit rate 0.64% among 360,000 | Q96LD8; in the data active = inhibition mostly above about 40%, no sharp cut-off; inactive = mostly below about 27%
Apaf1 inhib: inhibitors of human Apaf-1 apoptosome. inhibition, % at 20 µM. reconstituted apoptosome caspase-3 activity, DEVD-Rh110 fluorescence. O14727. hit rate 0.71% among 330,000. AID 489030; active = inhibition of at least 40% at 20 µM
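Material: reconstituted apoptosome with Apaf-1, cytochrome c, caspase-9, procaspase-3, dATP / Buffer or medium: pH 7.5 Hepes buffer with CHAPS, BSA, DTT / Also added: cytochrome c with DEVD-Rh110 / Schedule: compound with Apaf-1, dATP, procaspase-3 30 min, then 50 min reaction, room temperature / Technique: rhodamine 110 fluorescence at Ex 480/Em 540 nm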
SENP7 inh: SENP7 protease inhibition; Q9BQF6; recombinant SENP7, Z-RLRGG-aminoluciferin luminescence, 40 min; inhibition, % at 5 µM; hit rate 1.5% among 330,000;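 active = inhibition above about 50% at the single test dose, limit read from the data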
SENP8 conf: human SENP8 inhibition, confirmed. shares compounds with SENP7 inh. Recombinant SENP8, Z-RLRGG-aminoluciferin luminescence, 60 min. inhibition, % at 12.5 µM. hit rate 40% among 6,200;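 active = mean inhibition across replicates above about 50%, limit read from the data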
SENP6 conf: human SENP6 inhibition, confirmed. shares compounds with SENP7 inh. recombinant SENP6, Z-RLRGG-aminoluciferin luminescence. inhibition, % at 12.5 µM. hit rate 58% among 6,200
SENP7 conf: confirmation of human SENP7 protease inhibitors; shares compounds with SENP7 inh; recombinant SENP7, Z-RLRGG-aminoluciferin luminescence, 40 min; inhibition, % at 12.5 µM; hit rate 69% among 6,200; AID 488917
Casp3 SENP sel: inhibits human caspase-3 in SENP selectivity test; shares compounds with SENP7 inh; purified caspase-3, Z-DEVD-aminoluciferin luminescence, 60 min; inhibition, % at 12.5 µM; hit rate 60% among 6,200;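 active = mean inhibition above about 50%, limit read from the data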
SENP luc ctr: luminescence interference (SENP counter-screen); shares compounds with SENP7 inh; Pre-incubated SENP8/Z-RLRGG-aminoluciferin, luciferase luminescence interference; inhibition, % at 12.5 µM; hit rate 39% among 6,200;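 active = mean inhibition above about 50% when retested at one dose, limit read from the data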
Each line names hits and unclear results; the compound was inactive in the other large screens (follow-up assays come after a bar, where shown). Compounds with a hit are over-represented: about 2.9% of the library has one in this group of screens.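 The calls were made as follows, unless noted: active = mean inhibition above about 50% in the one-dose retest (limit read from the data); inactive = the rest.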

O=Cc1cc(N=Nc2ccccc2Cl)ccc1O	none
COc1ccc(CN2C(=O)Cc3c2nc(N)c2c(N)nc(N4CCCCC4)c(C#N)c32)cc1	SENP6 inh 60.6, Apaf1 inhib 51.1 (no result: SENP1 inh, SENP8 block-2) | SENP8 conf inactive | SENP6 conf inactive | SENP7 conf inactive | Casp3 SENP sel inactive | SENP luc ctr inactive
Cc1cccc(CSCC(=O)N2CCN(S(=O)(=O)c3ccccc3C#N)CC2)c1	none (no result: SENP6 inh, SENP8 block-1, Apaf1 inhib, SENP7 inh)
COc1ccc(CNc2nc3ccccc3n2CCN2CCCCC2)cc1	none
COCc1nnc(NC(=O)c2sc3ccccc3c2Cl)s1	SENP6 inh 55 | SENP8 conf inactive | SENP6 conf inactive | SENP7 conf 76 | Casp3 SENP sel 61 | SENP luc ctr 66
CSc1nnc(NC(=O)c2ccc3c(c2)OCO3)s1	SENP6 inh 96.4, SENP8 block-1 89.8, SENP7 inh 96.9 | SENP8 conf inactive | SENP6 conf inactive | SENP7 conf 64.5 | Casp3 SENP sel 51.2 | SENP luc ctr inactive
O=C(O)c1ccc(-n2nnc3ccccc32)c([N+](=O)[O-])c1	none
COc1cccc(-c2nnc(N)o2)c1	none
Cc1ccc(/C(N)=N/OC(=O)c2ccco2)cc1	SENP6 inh 73, SENP8 block-1 89, SENP7 inh 95 | SENP8 conf 76 | SENP6 conf 95 | SENP7 conf 102 | Casp3 SENP sel 91 | SENP luc ctr 68
CCOC(=O)c1csc(Nc2nc3ccc(F)cc3s2)n1	SENP6 inh 58.0 | SENP8 conf inactive | SENP6 conf inactive | SENP7 conf inactive | Casp3 SENP sel inactive | SENP luc ctr inactive
O=C(O)c1ccc(Nc2ccc([N+](=O)[O-])c3nonc23)cc1	SENP6 inh 85, SENP8 block-1 81, SENP7 inh 68 | SENP8 conf 89 | SENP6 conf 85 | SENP7 conf 97 | Casp3 SENP sel 72 | SENP luc ctr 82
COc1ccc(C(=O)Nc2ccccc2C(=O)Nc2cccc(C)n2)cc1	none
Cc1ccc(-c2nnc(-c3ccccc3)o2)cc1	SENP6 inh 92.2, SENP8 block-1 82.2, SENP7 inh 92.7 | SENP8 conf inactive | SENP6 conf 80.5 | SENP7 conf 95.6 | Casp3 SENP sel 86.4 | SENP luc ctr 53.5
Cn1nnc(NC(=O)c2cccc(F)c2)n1	SENP6 inh 51 | SENP8 conf inactive | SENP6 conf inactive | SENP7 conf inactive | Casp3 SENP sel inactive | SENP luc ctr inactive
COc1ccc(OCc2ccc(C(=O)O)cc2)cc1	SENP6 inh 84, SENP8 block-1 51, SENP7 inh 68 | SENP8 conf 81 | SENP6 conf 76 | SENP7 conf 94 | Casp3 SENP sel 62 | SENP luc ctr 78
CC(C(=O)c1ccc(Br)cc1)[n+]1cccc(NC(=O)c2ccccc2)c1 (stereo unspecified)	none
COc1cc(OC)cc(C2=Cc3ccccc3C(CC(C)=O)N2c2ccc(C#CC3(N)CCCCC3)cc2)c1 (stereo unspecified)	none (no result: SENP6 inh, SENP8 block-1, Apaf1 inhib, SENP7 inh)
O=C(O/N=C1/CCCc2occc21)c1ccc(F)cc1	SENP6 inh 87, SENP8 block-1 83, SENP7 inh 88 | SENP8 conf inactive | SENP6 conf 88 | SENP7 conf 79 | Casp3 SENP sel 66 | SENP luc ctr inactive
CN(Cc1ccc(Cl)cc1)C(=O)c1ccc(S(=O)(=O)NCc2ccco2)cc1	none
